Measured values as given in ChEMBL document CHEMBL4261586, “Conjugation of a 5-nitrofuran-2-oyl moiety to aminoalkylimidazoles produces non-toxic nitrofurans that are efficacious in vitro and in vivo against multidrug-resistant Mycobacterium tuberculosis” (Eur J Med Chem, 2018).
Converted amounts (≈) assume the structure as drawn.

What was measured:
[1] = test system: Mycobacterium tuberculosis; assay: Antimycobacterial activity against Mycobacterium tuberculosis H37Rv after 7 days by resazurin microtitre plate assay; assay type: functional; settings: 168 h
How it was run: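 REMA in Middlebrook 7H9 with OADC. Three-week culture vortexed with glass beads, adjusted to 1.0 McFarland (about 3×10⁸ bacteria/mL) and diluted 20-fold. Final concentrations 1.6–200 via 2-fold dilutions; growth control plus 1% ([…] diluted) control. 7 days at 35 °C, then 0.01% resazurin for 18 h; fluorescence ex 520/em 590 nm. MIC taken where fluorescence plateaued or matched the 1% control (t-test).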

[2] = test system: Mycobacterium tuberculosis; assay: Antitubercular activity against Mycobacterium tuberculosis H37Rv infected in C57BL/6 mouse assessed as lung mass index at 20 mg/kg, po administered via gavage over 42 days (excluding weekends) (reference value: 2.28 +/- 0.1); assay type: functional
[3] = test system: Mycobacterium tuberculosis; assay: Antitubercular activity against Mycobacterium tuberculosis H37Rv infected in C57BL/6 mouse assessed as tubercular foci index at 20 mg/kg, po administered via gavage over 42 days (excluding weekends) (reference value: 23.6 +/- 0.09); assay type: functional
[4] = test system: Mycobacterium tuberculosis; assay: Antitubercular activity against Mycobacterium tuberculosis H37Rv infected in C57BL/6 mouse assessed as colony forming units per lung mass unit at 20 mg/kg, po administered via gavage over 42 days (excluding weekends) (reference value: 169.1 +/- 11.83 x 10^3); assay type: functional
Enterococcus faecium = assay: Antibacterial activity against Enterococcus faecium assessed as diameter of inhibition zone after 18 hrs by Kirby-Bauer disk diffusion test; assay type: functional
Staphylococcus aureus = assay: Antibacterial activity against Staphylococcus aureus assessed as diameter of inhibition zone after 18 hrs by Kirby-Bauer disk diffusion test; assay type: functional
Klebsiella pneumoniae = assay: Antibacterial activity against Klebsiella pneumoniae assessed as diameter of inhibition zone measured after 18 hrs by Kirby-Bauer disk diffusion test; assay type: functional
Acinetobacter baumannii = assay: Antibacterial activity against Acinetobacter baumannii assessed as diameter of inhibition zone measured after 18 hrs by Kirby-Bauer disk diffusion test; assay type: functional
Pseudomonas aeruginosa = assay: Antibacterial activity against Pseudomonas aeruginosa assessed as diameter of inhibition zone measured after 18 hrs by Kirby-Bauer disk diffusion test; assay type: functional
Klebsiella aerogenes = assay: Antibacterial activity against Enterobacter aerogenes assessed as diameter of inhibition zone measured after 18 hrs by Kirby-Bauer disk diffusion test; assay type: functional
[5] = (§1) Toxicity in po dosed C57BL6 mouse assessed as lethality measured daily over 14 days of treatment; assay type: organism-based; settings: C57BL6, mouse, in vivo
How it was run: (§2)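 Male C57BL6 mice (19.0–22.0 g), quarantined 14 days, 6 per dose group. Single oral gavage of Tween-80 suspension in water at 700–1100 mg/kg in 100 mg/kg steps; controls (7 mice) received 0.01% Tween-80. Lethality, time to death and clinical signs recorded daily for 14 days, then cervical dislocation and necropsy; heart, lung, liver, spleen and left kidney weights expressed relative to body weight. LD50 calculated by formula from dead/total counts.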

Mus musculus [6] = assay: as §1; assay type: organism-based; settings: mouse, in vivo, 336 h; how it was run: as §2
Mus musculus [7] = assay: Toxicity in C57BL6 mouse assessed as lethality at 1100 mg/kg, po measured daily over 14 days of treatment; assay type: organism-based; settings: in vivo, 336 h; how it was run: as §2
Mus musculus [8] = assay: Toxicity in C57BL6 mouse assessed as lethality at 700 mg/kg, po measured daily over 14 days of treatment; assay type: organism-based; settings: in vivo, 336 h; how it was run: as §2
Mus musculus [9] = assay: Toxicity in C57BL6 mouse assessed as body mass at 700 to 1100 mg/kg, po measured after 14 days (reference value: 22.9 +/- 0.32 g); assay type: organism-based; settings: in vivo, 336 h; how it was run: as §2
Mus musculus [10] = assay: Toxicity in C57BL6 mouse assessed as heart mass quotient at 700 to 1100 mg/kg, po measured after 14 days relative to total body weight; assay type: organism-based; settings: in vivo, 336 h; how it was run: as §2
Mus musculus [11] = assay: Toxicity in C57BL6 mouse assessed as lung mass quotient at 700 to 1100 mg/kg, po measured after 14 days relative to total body weight; assay type: organism-based; settings: in vivo, 336 h; how it was run: as §2
Mus musculus [12] = assay: Toxicity in C57BL6 mouse assessed as liver mass quotient at 700 to 1100 mg/kg, po measured after 14 days relative to total body weight; assay type: organism-based; settings: in vivo, 336 h; how it was run: as §2
Mus musculus [13] = assay: Toxicity in C57BL6 mouse assessed as spleen mass quotient at 700 to 1100 mg/kg, po measured after 14 days relative to total body weight; assay type: organism-based; settings: in vivo, 336 h; how it was run: as §2
Mus musculus [14] = assay: Toxicity in C57BL6 mouse assessed as left kidney mass quotient at 700 to 1100 mg/kg, po measured after 14 days relative to total body weight; assay type: organism-based; settings: in vivo, 336 h; how it was run: as §2
Mus musculus [15] = assay: Toxicity in C57BL6 mouse assessed as brain mass quotient at 700 to 1100 mg/kg, po measured after 14 days relative to total body weight; assay type: organism-based; settings: in vivo, 336 h

**Q.** For `Cc1cnc(Cc2ccccc2)n1CCNC(=O)c1ccc([N+](=O)[O-])o1`, which MIC [1] is on record?
**A.** Its MIC is 50 mg/L (≈ 141 µM).

**Q.** Which MIC [1] does the source give for `Cc1cnc(C2CCCO2)n1CC1CCN(C(=O)c2ccc([N+](=O)[O-])o2)CC1` (configuration not stated) here?
**A.** The MIC was 50 mg/L (≈ 129 µM).

**Q.** With `Cc1cnc(C)n1C1CCN(C(=O)c2ccc([N+](=O)[O-])o2)C1` (configuration not stated) as the compound, how does the MIC [1] read?
**A.** Its MIC is 3.1 mg/L (≈ 10.2 µM).

**Q.** With `Cc1cnc(C)n1C1CCCN(C(=O)c2ccc([N+](=O)[O-])o2)C1` (configuration not stated) as the compound, how does the MIC [1] read?
**A.** The MIC was 100 mg/L (≈ 314 µM).

**Q.** Which Activity_index [2] does the source give for `CC[C@@H](CO)NCCN[C@@H](CC)CO` [ETHAMBUTOL] here?
**A.** The Activity_index was 1.61.

**Q.** And the Activity_index [3]?
**A.** Its Activity_index is 2.65.

**Q.** And the Activity [4]?
**A.** The Activity was 85.32 ×10³ CFU.

**Q.** Which MIC [1] does the source give for `Cc1cnc(-c2cccnc2)n1CCC1CCN(C(=O)c2ccc([N+](=O)[O-])o2)CC1` here?
**A.** The MIC was 100 mg/L (≈ 244 µM).

**Q.** Which MIC [1] does the source give for `Cc1cnc(C)n1C1CCN(C(=O)c2ccc([N+](=O)[O-])o2)CC1` here?
**A.** Its MIC is greater than 100 mg/L.

**Q.** Which MIC [1] does the source give for `Cc1cnc(CC2CCN(C(=O)c3ccc([N+](=O)[O-])o3)C2)n1CC1CC1` (configuration not stated) here?
**A.** Its MIC is 6.2 mg/L (≈ 17.3 µM).

**Q.** Which MIC [1] does the source give for `Cc1cnc(CCNC(=O)c2ccc([N+](=O)[O-])o2)n1C1CCC1` here?
**A.** The MIC was 6.2 mg/L (≈ 19.5 µM).

**Q.** With `CCCn1c(C)cnc1C1CN(C(=O)c2ccc([N+](=O)[O-])o2)C1` as the compound, how does the MIC [1] read?
**A.** The MIC was 1.6 mg/L (≈ 5.03 µM).

**Q.** What about the “diameter of the inhibition zone (DIZ)” value (Enterococcus faecium) of the same compound?
**A.** The value was 0 mm.

**Q.** What about the “diameter of the inhibition zone (DIZ)” value (Staphylococcus aureus) of the same compound?
**A.** The value was 15 mm.

**Q.** What about the “diameter of the inhibition zone (DIZ)” value (Klebsiella pneumoniae) of the same compound?
**A.** The value was 0 mm.

**Q.** And the “diameter of the inhibition zone (DIZ)” value (Acinetobacter baumannii)?
**A.** The value was 25 mm.

**Q.** What about the “diameter of the inhibition zone (DIZ)” value (Pseudomonas aeruginosa) of the same compound?
**A.** Its value is 0 mm.

**Q.** And the “diameter of the inhibition zone (DIZ)” value (Klebsiella aerogenes)?
**A.** Its value is 19 mm.

**Q.** And the LD50 at 336 h [5]?
**A.** Its LD50 at 336 h is 900 mg/kg.

**Q.** What about the LD16 (Mus musculus [6]) of the same compound?
**A.** Its LD16 is 287.5 mg/kg.

**Q.** And the LD84 (Mus musculus [6])?
**A.** Its LD84 is 1037.5 mg/kg.

**Q.** What about the LD100 (Mus musculus [6]) of the same compound?
**A.** The LD100 was 1100 mg/kg.

**Q.** And the Activity (Mus musculus [7])?
**A.** The Activity was “Toxic”.

**Q.** What about the Activity (Mus musculus [8]) of the same compound?
**A.** The Activity was “Non-Toxic”.

**Q.** What about the Activity (Mus musculus [9]) of the same compound?
**A.** Its Activity is 22.32 g.

**Q.** And the “fold change (FC)” value (Mus musculus [10])?
**A.** Its value is 0.34.

**Q.** And the “fold change (FC)” value (Mus musculus [11])?
**A.** Its value is 0.48.

**Q.** What about the “fold change (FC)” value (Mus musculus [12]) of the same compound?
**A.** The value was 4.49.

**Q.** What about the “fold change (FC)” value (Mus musculus [13]) of the same compound?
**A.** Its value is 0.23.

**Q.** What about the “fold change (FC)” value (Mus musculus [14]) of the same compound?
**A.** The value was 0.39.

**Q.** What about the “fold change (FC)” value (Mus musculus [15]) of the same compound?
**A.** Its value is 1.11.

**Q.** And the Activity_index [2]?
**A.** Its Activity_index is 1.62.

**Q.** What about the Activity_index [3] of the same compound?
**A.** Its Activity_index is 2.7.

**Q.** And the Activity [4]?
**A.** The Activity was 85.9 ×10³ CFU.

**Q.** Which MIC [1] does the source give for `Cc1cnc(-c2ccccc2)n1CC1CCN(C(=O)c2ccc([N+](=O)[O-])o2)C1` (configuration not stated) here?
**A.** Its MIC is 6.2 mg/L (≈ 16.3 µM).

**Q.** For `COCCn1c(C)cnc1CC1CCN(C(=O)c2ccc([N+](=O)[O-])o2)CC1`, which MIC [1] is on record?
**A.** The MIC was greater than 100 mg/L.

**Q.** Which MIC [1] does the source give for `Cc1cnc(CCNC(=O)c2ccc([N+](=O)[O-])o2)n1C1CCCCCCC1` here?
**A.** The MIC was 25 mg/L (≈ 66.8 µM).

**Q.** What does the source list for `O=C(O)c1cn(C2CC2)c2cc(N3CCNCC3)c(F)cc2c1=O` [CIPROFLOXACIN]?
**A.** diameter of the inhibition zone (DIZ) (Enterococcus faecium): 25 mm; diameter of the inhibition zone (DIZ) (Staphylococcus aureus): 27 mm; diameter of the inhibition zone (DIZ) (Klebsiella pneumoniae): 26 mm; diameter of the inhibition zone (DIZ) (Acinetobacter baumannii): 31 mm; diameter of the inhibition zone (DIZ) (Klebsiella aerogenes): 26 mm
